For assay [1], the target named is T1, Thioredoxin reductase (Homo sapiens, UniProt Q16881+Q9NNW7+Q86VQ6). Description: Inhibitory concentration agains human thioredoxin reductase. Type of assay: protein assay. The method, boiled down: (§1)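 Human TrxR purified from placenta, 5 nM in the DTNB assay or 30 nM in the Trx assay. Enzyme was preincubated 10 min at 25 °C in 100 mM potassium phosphate, 2 mM EDTA, pH 7.4, with NADPH and inhibitor (DMF stock; DMF controls). DTNB assay: 200 μM NADPH, started with 3 mM DTNB, A412. Trx assay: 100 μM NADPH, started with 20 μM hTrxC72S, A340. IC50 from dose–response curves, ≥3 determinations.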

For assay [2], the target named is T1, Thioredoxin reductase. Briefly: Inhibitory concentration against wild type human thioredoxin reductase. Type of assay: protein assay. In short, it runs like this: (§2)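 Placental wt-hTrxR (5 nM) preincubated 10 min at 25 °C with 200 μM NADPH and inhibitor (from 10 mM DMF stock) in 100 mM potassium phosphate, 2 mM EDTA, pH 7.4. Started with 3 mM DTNB; TNB formation read at 412 nm. DMF controls. IC50 from dose–response curves, mean of at least three determinations.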

In assay [3] the target is T1, Thioredoxin reductase. Briefly: Inhibitory concentration against wild type human thioredoxin reductase (5 nM) pre-incubated for 10 min at 25 degree C in buffer in the presence of 200 uM NADPH. Type of assay: protein assay. The method, boiled down: as §2
For assay [4], the target named is T1, Thioredoxin reductase. Description: Inhibitory concentration against wild type human thioredoxin reductase (30 nM) pre-incubated for 10 min at 25 degree C in phosphate buffer in the presence of 100 uM NADPH. Type of assay: protein assay. In short, it runs like this:
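Placental wt-hTrxR (30 nM) preincubated 10 min at 25 °C with 100 μM NADPH and inhibitor (from 10 mM DMF stock) in 100 mM potassium phosphate, 2 mM EDTA, pH 7.4. Started with 20 μM hTrxC72S; NADPH oxidation read at 340 nm. DMF controls. IC50 from dose–response curves, mean of at least three determinations.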

Assay [5] has as its target T1, Thioredoxin reductase. Briefly: Inhibitory concentration against wild type mutant human thioredoxin reductase (hTrxRdelta-16) pre-incubated for 10 min at 25 degree C in buffer in the presence of 200 uM NADPH. In kind it is protein assay. The method, boiled down:
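Truncated recombinant hTrxRΔ-16 preincubated 10 min at 25 °C with 200 μM NADPH and inhibitor in potassium phosphate/EDTA buffer, pH 7.4. Reaction started with 3 mM DTNB; TNB formation read at 412 nm. DMF controls. IC50 from dose–response curves.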

Assay [6] relates to MCF7. Briefly: Inhibitory concentration against MCF-7 cell line. In kind it is functional, cell-based, Homo sapiens. In short, it runs like this: (§3)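 Human tumour lines grown in DMEM at 37 °C under 5% CO2, seeded in 96-well plates. Dosed next day in quadruplicate with 1:2 serial dilutions, 50 to 0.8 μg/mL; platinum complexes from DMF stock, cisplatin in water. After 96 h cells fixed in 3% formaldehyde and stained with 1% crystal violet, absorbance at 595 nm. For MCF-7 the dye was eluted with ethanol/1% acetic acid before reading. IC50 from fitted dose–response curves.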

In assay [7] the test system is Calu-6. Briefly: Inhibitory concentration against Calu-6 cell line. Type of assay: functional, cell-based, Homo sapiens. The method, boiled down:
as §3

The subject of assay [8] is SK-MEL-25. Briefly: Inhibitory concentration against SK-MEL-25 cell line. Type of assay: functional, cell-based, Homo sapiens. The method, boiled down: as §3
The target in assay [9] is T1, Thioredoxin reductase. Briefly: Inhibitory concentration against wild type mutant human thioredoxin reductase (Sec498Cys) (100 nM) pre-incubated for 10 min at 25 degree C in buffer in the presence of 200 uM NADPH. In kind it is protein assay. The method, boiled down:
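Recombinant hTrxR Sec498Cys (100 nM) preincubated 10 min at 25 °C with 200 μM NADPH and inhibitor in potassium phosphate/EDTA buffer, pH 7.4. Started with 3 mM DTNB; absorbance read at 412 nm. DMF controls. IC50 from dose–response curves, mean of at least three determinations.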

Assay [10] concerns the target T1, Thioredoxin reductase. Briefly: Inhibitory concentration against wild type mutant human thioredoxin reductase (Sec498Cys) (1.3 uM) pre-incubated for 10 min at 25 degree C in buffer in the presence of 100 uM NADPH. In kind it is protein assay. In short, it runs like this:
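Recombinant hTrxR Sec498Cys (1.3 μM) preincubated 10 min at 25 °C with 100 μM NADPH and inhibitor in potassium phosphate/EDTA buffer, pH 7.4. Reaction started with 20 μM hTrxC72S; NADPH oxidation read at 340 nm. DMF controls. IC50 from dose–response curves, at least three determinations.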

Assay [11] relates to MCF7. Description: Ratio of inhibition by compound against MCF-7 cell line to inhibition by cisPt against MCF-7 cell line. In kind it is functional, cell-based. The following applies: Homo sapiens. The method, boiled down:
(§4)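 Cytotoxicity in DMEM at 37 °C, 5% CO2, quadruplicate 1:2 dilutions (50 to 0.8 μg/mL), 96 h, crystal violet read at 595 nm. Value is the ratio of the complex IC50 to the cisplatin IC50 measured on the same line.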

Assay [12] has as its system Calu-6. Description: Ratio of inhibition by compound against Calu-6 cell line to inhibition by cisPt against Calu-6 cell line. In kind it is functional, cell-based. The following applies: Homo sapiens. In short, it runs like this:
as §4

Assay [13] deals with SK-MEL-25. Briefly: Ratio of inhibition by compound against SK-MEL-25 cell line to inhibition by cisPt against SK-MEL-25 cell line. The following applies: Homo sapiens. Type of assay: functional, cell-based. The method, boiled down: as §4
The target of assay [14] is T1, Thioredoxin reductase. Briefly: Inhibitory concentration against human thioredoxin reductase. Type of assay: protein assay. In short, it runs like this: as §1
Assay [15] has as its target T2, Glutathione reductase, mitochondrial (Homo sapiens, UniProt P00390).
T2 sequence (P00390 whole entry): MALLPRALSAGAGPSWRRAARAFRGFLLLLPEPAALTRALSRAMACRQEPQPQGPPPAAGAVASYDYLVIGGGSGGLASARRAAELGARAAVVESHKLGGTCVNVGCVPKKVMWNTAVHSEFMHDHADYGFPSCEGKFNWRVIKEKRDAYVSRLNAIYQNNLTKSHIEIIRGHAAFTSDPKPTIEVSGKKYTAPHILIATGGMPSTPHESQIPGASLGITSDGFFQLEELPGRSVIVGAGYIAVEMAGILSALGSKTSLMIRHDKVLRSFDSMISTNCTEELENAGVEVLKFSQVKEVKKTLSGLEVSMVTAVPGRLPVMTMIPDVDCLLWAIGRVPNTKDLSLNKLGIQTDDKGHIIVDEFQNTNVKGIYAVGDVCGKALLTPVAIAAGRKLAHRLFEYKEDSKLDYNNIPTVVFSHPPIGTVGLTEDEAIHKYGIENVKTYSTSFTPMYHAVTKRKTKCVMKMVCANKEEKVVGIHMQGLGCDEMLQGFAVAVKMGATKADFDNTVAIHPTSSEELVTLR
Description: Inhibitory concentration against human glutathione reductase.

The target of assay [16] is T1, Thioredoxin reductase. Description: Inhibitory concentration (25 uM) against human thioredoxin reductase. In kind it is protein assay. The method, boiled down: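 Placental hTrxR screen in 100 mM sodium phosphate, 2 mM EDTA, pH 7.0. Mix held 500 μM NADPH, 200 μM DTNBA and 25 μM inhibitor. Reaction started with native enzyme. Thionitrobenzamide formation read at 416 nm over time, with and without inhibitor.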

pIC50, pKi: −log10 of the molar value.

From ChEMBL document CHEMBL1140383, “Synthesis of 5-nitro-2-furancarbohydrazides and their cis-diamminedichloroplatinum complexes as bitopic and irreversible human thioredoxin reductase inhibitors” (J Med Chem, 2005) come the findings set out here.

For the molecule `O=C1C=CC(=O)c2c(O)ccc(O)c21` [NAPHTHAZALIN], the IC50 (commonly the concentration that gives 50% inhibition) in assay [1] came out at 20 µM.
For the molecule “2-(2-Amino-ethylamino)-N-(7-{2-[N'-(5-nitro-furan-2-carbonyl)-hydrazino]-2-oxo-ethyl}-naphthalen-2-yl)-acetamide; compound with GENERIC INORGANIC NEUTRAL COMPONENT [listing 1 of 2 here]”, in [2], the pKi (as a rule, −log10 of the Ki, conventionally taken in molar units) is 6.56. Further, the negative logarithm of the IC50 (pIC50) (in general, the IC50 on a negative log10 scale, so that one unit is a factor of ten) is 6.96 in [3]; 6.92 in assay [4]; 3.84 in assay [5]; 4.27 in [6]; 4.56 in assay [7]; 4.82 in assay [8]. In addition, the pIC50 in [9] was 3.89; in assay [10], 4.42.
On to “2-(2-Amino-ethylamino)-N-(7-{2-[N'-(5-nitro-furan-2-carbonyl)-hydrazino]-2-oxo-ethyl}-naphthalen-2-yl)-acetamide; compound with GENERIC INORGANIC NEUTRAL COMPONENT [listing 2 of 2 here]”, for which the values for the Ratio in assay [11], in [12] and in [13] were 0.8, 15.3 and 3, respectively.
Molecule `O=C1C=CC(=Nc2cc(Cl)c(O)c(Cl)c2)C=C1` [DICHLOROPHENOL INDOPHENOL] returned an IC50 in assay [14] of 25 µM.
Turning to `O=C(Cc1ccc2ccccc2c1)NNC(=O)c1ccc([N+](=O)[O-])o1`, the negative logarithm of the IC50 (pIC50) in [15] is 5.39; in assay [3], 4.74; in assay [5], 3.67. Also, the IC50 in assay [16] was determined as 16 µM.
